For series [1], the system named is Canis familiaris. Description: Antisecretory activity after iv administration in histamine-stimulated Heidenhain pouch dogs; Range is 0.3-1.0. The conditions noted are these: Canis lupus familiaris. The class given is functional. The essentials: (§1)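 Conscious Heidenhain-pouch dogs, fasted 18 h, with iv saline. Histamine is infused at 1.0 mg/h (about 13.0 mL/h) to a steady plateau. A single iv bolus of PG follows, from ethanol stock diluted in isoosmotic phosphate buffer (≤20% alcohol). Doses are log-spaced, usually 0.1–100 μg/kg, with ≥2 dogs per dose. Acid is measured by titration to pH 7.0 in 15-min samples; ED50 is the 50% inhibition of total acid output.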

Series [2] relates to Canis familiaris. Description: Antisecretory activity after ig administration in histamine-stimulated gastric fistula dogs; Range is 4.5-10.0. The class given is functional. The conditions noted are these: Canis lupus familiaris, Stomach, po. The essentials:
(§2)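 Conscious gastric-fistula dogs, fasted 18 h, in Pavlov stands with iv 0.15 M NaCl. After basal collection, histamine is infused iv at 1.0 mg/h (about 6.5 mL/h). At the steady-state plateau, the PG is given intragastrically through a dosing plug and the cannula is closed 30 min. Collections are then taken every 15 min and titrated with 0.1 N NaOH to pH 7.0.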

The test system of the next series is Rattus norvegicus. Description: Diarrheal effect after ig administration in rats. The conditions noted are these: po. The class given is functional. The essentials:
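Male Charles River rats, 210–230 g, are fasted 24 h and housed singly. Logarithmically graded oral PG doses are given, N = 6–12. Diarrhea is scored all-or-none at hourly intervals up to 8 h after dosing, and an ED50 is derived.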

Series [3] in a line: Ratio of ED50 of diarrheal effect to antisecretory effect. The class given is ADME. The conditions noted are these: read-out: Therapeutic index. The essentials:
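Ratio of the oral diarrheal ED50 in fasted male rats to the ig antisecretory ED50 in histamine-stimulated gastric-fistula dogs.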

Series [4] relates to Canis familiaris. Description: Antisecretory activity after ig administration in histamine-stimulated gastric fistula dogs; Range is 2.4-3.0. Type of series: functional. The conditions noted are these: Canis lupus familiaris, Stomach, po. The essentials: as §2
Series [5] has as its system Canis familiaris. Description: Antisecretory activity after iv administration in histamine-stimulated Heidenhain pouch dogs. Type of series: functional. The conditions noted are these: Canis lupus familiaris. The essentials: as §1
The subject of series [6] is Canis familiaris. Description: Antisecretory activity after ig administration in histamine-stimulated gastric fistula dogs; Range is 6.5-10.0. Type of series: functional. The conditions noted are these: Canis lupus familiaris, Stomach, po. The essentials:
as §2

Series [7] has as its system Canis familiaris. Description: Antisecretory activity after ig administration in histamine-stimulated gastric fistula dogs; Range is 0.3-1.0. Type of series: functional. The conditions noted are these: Canis lupus familiaris, Stomach, po. The essentials:
as §2

Series [8] concerns Canis familiaris. Description: Antisecretory activity after iv administration in histamine-stimulated Heidenhain pouch dogs; Range is 0.1-0.3. The class given is functional. The conditions noted are these: Canis lupus familiaris. The essentials: as §1
Series [9] relates to Canis familiaris. Description: Antisecretory activity after ig administration in histamine-stimulated gastric fistula dogs; Range is 5.5-10.0. Type of series: functional. The conditions noted are these: Canis lupus familiaris, Stomach, po. The essentials: as §2

As to `CCCCC(C)(O)C/C=C/[C@H]1[C@H](O)CC(=O)[C@@H]1C/C=C\CCCC(=O)OC` (stereo not given in full), the ED50 – broadly, the midpoint of the dose-response relation – with Canis familiaris [1] amounted to 0.3 µg/kg; in the series on Canis familiaris [2], 4.5 µg/kg; in the series with Rattus norvegicus, 124 µg/kg. In addition, the selectivity ratio in series [3] came out at 27.6.

`CCCCC(C)(C)[C@H](O)/C=C/C1[C@H](O)CC(=O)[C@@H]1C/C=C\CCCC(=O)OC` (stereo not given in full): the ED50 in the series on Rattus norvegicus turned out to be 10 µg/kg; with Canis familiaris [4], 2.4 µg/kg. The selectivity ratio in series [3] was determined as 4.2.

Compound `CCCCC(C)(O)C/C=C/[C@H]1[C@H](O)CC(=O)[C@@H]1CCC#CCCC(=O)OC` (stereo not given in full) returned an ED50 in the series with Canis familiaris [5] above 100 µg/kg.

Compound `CCCCC(C)(O)C/C=C/[C@H]1[C@H](O)CC(=O)[C@@H]1CC/C=C/CCC(=O)OC` (stereo not given in full) registered an ED50 in the series with Canis familiaris [5] of 10 µg/kg.

Take `CCCCC[C@](C)(O)/C=C/C1[C@H](O)CC(=O)[C@@H]1C/C=C\CCCC(=O)OC` (stereo not given in full): the ED50 in the series with Canis familiaris [6] was found to be 6.5 µg/kg; with Rattus norvegicus, 27 µg/kg. In addition, the selectivity ratio in series [3] was found to be 4.2.

`CCCCC(C)(O)C/C=C/[C@H]1[C@H](O)CC(=O)[C@@H]1CC/C=C\CCC(=O)OC` (stereo not given in full) [ENISOPROST]: the figures for the ED50 in the series on Canis familiaris [7], in the series on Rattus norvegicus and in the series with Canis familiaris [8] were 0.3 µg/kg, 62 µg/kg and 0.1 µg/kg, respectively. For the same compound, the selectivity ratio in series [3] is 208.

Regarding `CCCCC(C)(O)C/C=C/[C@H]1[C@H](O)CC(=O)[C@@H]1CCCCCCC(=O)OC` (stereo not given in full) [MISOPROSTOL], the ED50 in the series on Canis familiaris [1] was 0.3 µg/kg; in the series with Canis familiaris [9], 5.5 µg/kg; with Rattus norvegicus it was 366 µg/kg. Moreover, the selectivity ratio in [3] worked out at 66.5.
